Test results published in ChEMBL document CHEMBL1145905, “Design and synthesis of novel dimeric morphinan ligands for kappa and micro opioid receptors” (J Med Chem, 2003).
Activity calls are given as the source filed them. The rule behind the calls is not given here.

Key:
Mu-type opioid receptor [1] = molecular target: T1, Mu-type opioid receptor (Homo sapiens, UniProt P35372); assay: Maximal percent inhibitory activity was determined in stimulating [35S]-GTP-gamma S binding mediated by the Opioid receptor mu 1 in chinese Hamster Ovary (CHO) cell membranes
In short: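 Antagonist mode: human μ-CHO membranes (7.5 μg protein) with 200 nM DAMGO plus varying compound concentrations, 3 μM GDP, […] [35S]GTPγS, 60 min at 30 °C, pH 7.4 buffer with Mg2+/NaCl/EGTA; filtration, counting.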

[2] = molecular target: Delta-type opioid receptor (Homo sapiens, UniProt P41143); assay: Inhibitory activity against Opioid receptor delta 1 in chinese Hamster Ovary (CHO) cell membranes was determined using [3H]naltrindole radioligand
Mu-type opioid receptor [3] = molecular target: T1, Mu-type opioid receptor; assay: Inhibitory activity against Opioid receptor mu 1 in chinese Hamster Ovary (CHO) cells membranes was determined using [3H]-DAMGO radioligand; type: cell-based
[4] = molecular target: T2, Kappa-type opioid receptor (Homo sapiens, UniProt P41145); assay: Inhibitory activity against Opioid receptor kappa 1 in chinese Hamster Ovary (CHO) cell membranes was determined using [3H]U-69593 radioligand
[5] = molecular target: Opioid receptors; mu & kappa (Homo sapiens) (UniProt P41145+P35372); assay: Selective inhibitory activity was determined against kappa & mu opioid receptor in chinese Hamster Ovary (CHO) cell membranes
[6] = molecular target: Opioid receptors; delta & kappa (Homo sapiens) (UniProt P41145+P41143); assay: Selective inhibitory activity was determined against kappa & delta opioid receptor in chinese Hamster Ovary (CHO) cell membranes
[7] = molecular target: T2, Kappa-type opioid receptor; assay: Inhibitory activity in stimulating [35S]-GTP-gamma S binding mediated by the Opioid receptor kappa 1 in chinese Hamster Ovary (CHO) cell membranes; type: functional
In short: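 Antagonist mode: membranes of CHO cells stably expressing human κ receptor (15 µg protein/tube) incubated with varying compound concentrations plus 100 nM U50,488, 60 min at 30 °C, in Tris/MgCl2/NaCl/EGTA buffer pH 7.4 with 3 µM GDP and [35S]GTPγS. Filtration, scintillation counting. Nonspecific binding with 10 µM GTPγS.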

[8] = molecular target: T2, Kappa-type opioid receptor; assay: Percent maximal stimulation in [35S]-GTP-gamma S binding assay mediated by the Opioid receptor kappa 1 in chinese Hamster Ovary (CHO)membranes; type: functional
[9] = molecular target: T2, Kappa-type opioid receptor; assay: Inhibitory activity in stimulating [35S]-GTP-gamma S binding mediated by the Opioid receptor kappa 1 in chinese Hamster Ovary (CHO) cell membranes was determined; type: functional
Mu-type opioid receptor [10] = molecular target: T1, Mu-type opioid receptor; assay: Inhibitory activity was determined in stimulating [35S]-GTP-gamma S binding mediated by the Opioid receptor mu 1 in chinese Hamster Ovary (CHO)membranes
Mu-type opioid receptor [11] = molecular target: T1, Mu-type opioid receptor; assay: Percent maximal stimulation in [35S]-GTP-gamma S binding assay mediated by the Opioid receptor mu 1 in chinese Hamster Ovary (CHO)membranes
Mu-type opioid receptor [12] = molecular target: T1, Mu-type opioid receptor
[13] = molecular target: T2, Kappa-type opioid receptor; assay: Maximal percent inhibitory activity in stimulating [35S]-GTP-gamma S binding mediated by the Opioid receptor kappa 1 in chinese Hamster Ovary (CHO) cell membranes; No Effect; type: functional
In short: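 Antagonist mode: human κ-CHO membranes (15 μg protein) with 100 nM U50,488 plus varying compound concentrations, 3 μM GDP, […] [35S]GTPγS, 60 min at 30 °C, pH 7.4 buffer with Mg2+/NaCl/EGTA; filtration, counting.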

T1 sequence (P35372 whole entry): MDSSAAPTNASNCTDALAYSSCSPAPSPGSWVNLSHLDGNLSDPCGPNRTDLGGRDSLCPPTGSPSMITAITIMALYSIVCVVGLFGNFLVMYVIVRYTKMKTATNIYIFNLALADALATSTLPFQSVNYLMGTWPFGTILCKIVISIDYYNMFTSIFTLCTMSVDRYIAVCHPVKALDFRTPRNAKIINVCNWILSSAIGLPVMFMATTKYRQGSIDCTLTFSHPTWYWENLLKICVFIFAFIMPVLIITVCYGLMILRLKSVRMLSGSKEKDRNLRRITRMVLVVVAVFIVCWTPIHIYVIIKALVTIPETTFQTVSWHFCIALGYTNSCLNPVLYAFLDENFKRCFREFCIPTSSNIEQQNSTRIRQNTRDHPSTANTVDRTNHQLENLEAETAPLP
Opioid receptors; mu & kappa (Homo sapiens), sequence (P35372 whole entry, looked up): as the sequence (P35372 whole entry) above
Opioid receptors; mu & kappa (Homo sapiens), sequence (P41145 whole entry, looked up): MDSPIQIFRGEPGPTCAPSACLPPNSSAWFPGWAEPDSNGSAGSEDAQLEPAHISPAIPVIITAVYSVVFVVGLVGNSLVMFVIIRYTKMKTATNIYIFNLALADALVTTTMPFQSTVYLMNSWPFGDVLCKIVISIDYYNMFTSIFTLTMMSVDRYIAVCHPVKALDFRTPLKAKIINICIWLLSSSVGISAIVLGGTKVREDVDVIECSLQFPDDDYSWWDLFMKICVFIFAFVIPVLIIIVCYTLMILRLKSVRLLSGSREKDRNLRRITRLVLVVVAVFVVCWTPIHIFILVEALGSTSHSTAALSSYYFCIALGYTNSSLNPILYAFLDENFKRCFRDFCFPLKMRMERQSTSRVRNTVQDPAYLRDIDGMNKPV
Delta-type opioid receptor, sequence (P41143 whole entry): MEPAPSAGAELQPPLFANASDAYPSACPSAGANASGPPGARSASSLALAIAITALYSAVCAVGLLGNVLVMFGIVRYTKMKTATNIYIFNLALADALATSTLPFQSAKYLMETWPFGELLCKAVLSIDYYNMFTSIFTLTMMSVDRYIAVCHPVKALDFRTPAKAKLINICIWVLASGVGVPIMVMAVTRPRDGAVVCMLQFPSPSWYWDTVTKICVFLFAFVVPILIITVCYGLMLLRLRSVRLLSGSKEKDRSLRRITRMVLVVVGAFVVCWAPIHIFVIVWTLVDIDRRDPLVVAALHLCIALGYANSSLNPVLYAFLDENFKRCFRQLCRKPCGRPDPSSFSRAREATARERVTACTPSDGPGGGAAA
Opioid receptors; delta & kappa (Homo sapiens), sequence (P41143 whole entry, looked up): as the sequence (P41143 whole entry) above
Opioid receptors; delta & kappa (Homo sapiens), sequence (P41145 whole entry, looked up): as the sequence (P41145 whole entry, looked up) above
T2 sequence (P41145 whole entry): as the sequence (P41145 whole entry, looked up) above

Compound: Oc1ccc2c(c1)[C@@]13CCCC[C@H]1[C@@H](C2)N(CC1CC1)CC3
- Imax (Mu-type opioid receptor [1]): 50%

Compound: O=C(Oc1ccc2c(c1)[C@@]13CCCC[C@H]1[C@@H](C2)N(CC1CCC1)CC3)[C@H]1C[C@H]1C(=O)Oc1ccc2c(c1)[C@@]13CCCC[C@H]1[C@@H](C2)N(CC1CCC1)CC3
- Ki [2]: 16 nM
- Ki (Mu-type opioid receptor [3]): 0.28 nM
- Ki [4]: 0.17 nM
- Selectivity [5]: 2
- Selectivity [6]: 90

Compound: O=C(/C=C/C(=O)Oc1ccc2c(c1)[C@@]13CCCC[C@H]1[C@@H](C2)N(CC1CCC1)CC3)Oc1ccc2c(c1)[C@@]13CCCC[C@H]1[C@@H](C2)N(CC1CCC1)CC3
- IC50 [7]: 2400 nM
- Ki [2]: 9.4 nM
- Emax [8]: 90%
- EC50 [9]: 2.3 nM
- IC50 (Mu-type opioid receptor [10]): 610 nM
- Ki (Mu-type opioid receptor [3]): 0.2 nM
- Emax (Mu-type opioid receptor [11]): 50%
- EC50 (Mu-type opioid receptor [12]): 2.9 nM
- Ki [4]: 0.078 nM
- Selectivity [5]: 3
- Selectivity [6]: 120
- Imax (Mu-type opioid receptor [1]): 100%

Compound: O=C(CCCC(=O)Oc1ccc2c(c1)[C@@]13CCCC[C@H]1[C@@H](C2)N(CC1CCC1)CC3)Oc1ccc2c(c1)[C@@]13CCCC[C@H]1[C@@H](C2)N(CC1CCC1)CC3
- Ki [2]: 80 nM
- Ki (Mu-type opioid receptor [3]): 3.3 nM
- Ki [4]: 1.2 nM
- Selectivity [5]: 3
- Selectivity [6]: 70

Compound: O=C(CCCCCCCCC(=O)Oc1ccc2c(c1)[C@@]13CCCC[C@H]1[C@@H](C2)N(CC1CCC1)CC3)Oc1ccc2c(c1)[C@@]13CCCC[C@H]1[C@@H](C2)N(CC1CCC1)CC3
- Ki [2]: 4.2 nM
- Emax [8]: 60%
- EC50 [9]: 0.85 nM
- IC50 (Mu-type opioid receptor [10]): 16 nM
- Ki (Mu-type opioid receptor [3]): 0.09 nM
- Emax (Mu-type opioid receptor [11]): 50%
- NE [13]: inactive
- EC50 (Mu-type opioid receptor [12]): 1.3 nM
- Ki [4]: 0.049 nM
- Selectivity [5]: 2
- Selectivity [6]: 90
- Imax (Mu-type opioid receptor [1]): 60%

Compound: O=C(CCCCCCCC(=O)Oc1ccc2c(c1)[C@@]13CCCC[C@H]1[C@@H](C2)N(CC1CCC1)CC3)Oc1ccc2c(c1)[C@@]13CCCC[C@H]1[C@@H](C2)N(CC1CCC1)CC3
- Ki [2]: 21 nM
- Emax [8]: 80%
- EC50 [9]: 15 nM
- IC50 (Mu-type opioid receptor [10]): 360 nM
- Ki (Mu-type opioid receptor [3]): 0.97 nM
- Emax (Mu-type opioid receptor [11]): 57%
- NE [13]: inactive
- EC50 (Mu-type opioid receptor [12]): 11 nM
- Ki [4]: 0.59 nM
- Selectivity [5]: 2
- Selectivity [6]: 35
- Imax (Mu-type opioid receptor [1]): 54%

Compound: O=C(CCC(=O)Oc1ccc2c(c1)[C@@]13CCCC[C@H]1[C@@H](C2)N(CC1CC1)CC3)Oc1ccc2c(c1)[C@@]13CCCC[C@H]1[C@@H](C2)N(CC1CC1)CC3
- Ki [2]: 3.8 nM
- Emax [8]: 70%
- EC50 [9]: 3.3 nM
- IC50 (Mu-type opioid receptor [10]): 1.8 nM
- Ki (Mu-type opioid receptor [3]): 0.14 nM
- Emax (Mu-type opioid receptor [11]): 10%
- Ki [4]: 0.1 nM
- Selectivity [5]: 1
- Selectivity [6]: 40
- Imax (Mu-type opioid receptor [1]): 60%

Compound: Oc1ccc2c(c1)[C@@]13CCCC[C@H]1[C@@H](C2)N(CC1CCC1)CC3 [BUTORPHAN]
- EC50 [9]: 1.3 nM
- Ki [4]: 0.079 nM

Compound: c1cc2c(cc1OCCCCCCCCCCOc1ccc3c(c1)[C@@]14CCCC[C@H]1[C@@H](C3)N(CC1CCC1)CC4)[C@@]13CCCC[C@H]1[C@@H](C2)N(CC1CCC1)CC3
- Ki [2]: 2500 nM
- Ki (Mu-type opioid receptor [3]): 66 nM
- Ki [4]: 120 nM
- Selectivity [5]: 0.5
- Selectivity [6]: 20

Compound: O=C(CCCCCCC(=O)Oc1ccc2c(c1)[C@@]13CCCC[C@H]1[C@@H](C2)N(CC1CCC1)CC3)Oc1ccc2c(c1)[C@@]13CCCC[C@H]1[C@@H](C2)N(CC1CCC1)CC3
- Ki [2]: 24 nM
- Emax [8]: 80%
- EC50 [9]: 11 nM
- IC50 (Mu-type opioid receptor [10]): 90 nM
- Ki (Mu-type opioid receptor [3]): 0.89 nM
- Emax (Mu-type opioid receptor [11]): 60%
- NE [13]: inactive
- EC50 (Mu-type opioid receptor [12]): 10 nM
- Ki [4]: 0.65 nM
- Selectivity [5]: 1
- Selectivity [6]: 37
- Imax (Mu-type opioid receptor [1]): 100%

Compound: CN1CC[C@]23CCCC[C@H]2[C@H]1Cc1ccc(O)cc13 [LEVORPHANOL]
- Ki [4]: 2.3 nM

Compound: Oc1ccc2c(c1)[C@@]13CCCC[C@H]1[C@@H](C2)N(CCCCCCN1CC[C@]24CCCC[C@H]2[C@H]1Cc1ccc(O)cc14)CC3
- Ki [2]: 370 nM
- Ki (Mu-type opioid receptor [3]): 52 nM
- Ki [4]: 50 nM
- Selectivity [5]: 1
- Selectivity [6]: 7

Compound: c1cc2c(cc1OCCCCOc1ccc3c(c1)[C@@]14CCCC[C@H]1[C@@H](C3)N(CC1CCC1)CC4)[C@@]13CCCC[C@H]1[C@@H](C2)N(CC1CCC1)CC3
- Ki [2]: 730 nM
- Ki (Mu-type opioid receptor [3]): 29 nM
- Ki [4]: 18 nM
- Selectivity [5]: 2
- Selectivity [6]: 40

Compound: O=C(CCC(=O)Oc1ccc2c(c1)[C@@]13CCCC[C@H]1[C@@H](C2)N(CC1CCC1)CC3)Oc1ccc2c(c1)[C@@]13CCCC[C@H]1[C@@H](C2)N(CC1CCC1)CC3
- Ki [2]: 9.4 nM
- Emax [8]: 70%
- EC50 [9]: 4.5 nM
- IC50 (Mu-type opioid receptor [10]): 170 nM
- Ki (Mu-type opioid receptor [3]): 0.16 nM
- Emax (Mu-type opioid receptor [11]): 50%
- NE [13]: inactive
- EC50 (Mu-type opioid receptor [12]): 7.4 nM
- Ki [4]: 0.076 nM
- Selectivity [5]: 2
- Selectivity [6]: 120
- Imax (Mu-type opioid receptor [1]): 50%

Compound: O=C(Oc1ccc2c(c1)[C@@]13CCCC[C@H]1[C@@H](C2)N(CC1CCC1)CC3)c1ccc(C(=O)Oc2ccc3c(c2)[C@@]24CCCC[C@H]2[C@@H](C3)N(CC2CCC2)CC4)cc1
- Ki [2]: 400 nM
- Ki (Mu-type opioid receptor [3]): 4.7 nM
- Ki [4]: 4.2 nM
- Selectivity [5]: 1
- Selectivity [6]: 100

Compound: O=C(CCCCCCCCCCC(=O)Oc1ccc2c(c1)[C@@]13CCCC[C@H]1[C@@H](C2)N(CC1CCC1)CC3)Oc1ccc2c(c1)[C@@]13CCCC[C@H]1[C@@H](C2)N(CC1CCC1)CC3
- Ki [2]: 82 nM
- Emax [8]: 90%
- EC50 [9]: 8.1 nM
- IC50 (Mu-type opioid receptor [10]): 100 nM
- Ki (Mu-type opioid receptor [3]): 1.8 nM
- Emax (Mu-type opioid receptor [11]): 14%
- NE [13]: inactive
- Ki [4]: 1.1 nM
- Selectivity [5]: 2
- Selectivity [6]: 75
- Imax (Mu-type opioid receptor [1]): 60%

Compound: O=C(Oc1ccc2c(c1)[C@@]13CCCC[C@H]1[C@@H](C2)N(CC1CCC1)CC3)c1cccc(C(=O)Oc2ccc3c(c2)[C@@]24CCCC[C@H]2[C@@H](C3)N(CC2CCC2)CC4)c1
- Ki [2]: 920 nM
- Ki (Mu-type opioid receptor [3]): 3.3 nM
- Ki [4]: 3.4 nM
- Selectivity [5]: 1
- Selectivity [6]: 270

Compound: O=C(CCCCCCCCC(=O)Oc1ccc2c(c1)[C@@]13CCCC[C@H]1[C@@H](C2)N(CC1CC1)CC3)Oc1ccc2c(c1)[C@@]13CCCC[C@H]1[C@@H](C2)N(CC1CC1)CC3
- Ki [2]: 32 nM
- Emax [8]: 90%
- EC50 [9]: 4.9 nM
- IC50 (Mu-type opioid receptor [10]): 90 nM
- Ki (Mu-type opioid receptor [3]): 0.93 nM
- Emax (Mu-type opioid receptor [11]): 30%
- Ki [4]: 0.41 nM
- Selectivity [5]: 2
- Selectivity [6]: 80
- Imax (Mu-type opioid receptor [1]): 100%

Compound: Oc1ccc2c(c1)[C@@]13CCCC[C@H]1[C@@H](C2)N(CCCN1CC[C@]24CCCC[C@H]2[C@H]1Cc1ccc(O)cc14)CC3
- Ki [2]: 600 nM
- Ki (Mu-type opioid receptor [3]): 48 nM
- Ki [4]: 24 nM
- Selectivity [5]: 2
- Selectivity [6]: 25

Compound: COC(=O)CCCCCCCCC(=O)Oc1ccc2c(c1)[C@@]13CCCC[C@H]1[C@@H](C2)N(CC1CCC1)CC3
- Ki [2]: 44 nM
- Emax [8]: 90%
- EC50 [9]: 5.7 nM
- IC50 (Mu-type opioid receptor [10]): 130 nM
- Ki (Mu-type opioid receptor [3]): 0.23 nM
- Emax (Mu-type opioid receptor [11]): 60%
- NT [13]: inactive
- EC50 (Mu-type opioid receptor [12]): 8 nM
- Ki [4]: 0.07 nM
- Selectivity [5]: 3
- Selectivity [6]: 630
- Imax (Mu-type opioid receptor [1]): 50%
